PAFAH2 FP inh – inhibitors of human PAFAH2; Q99487; recombinant PAFAH2, FP-rhodamine activity probe, fluorescence polarization; inhibition, % at 3.39 µM; 340,000 tested, 0.99% active; AID 492956;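 active = inhibition above the mean over all tested compounds plus 3 SD, cut at about 30% in these data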;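 also: inhibitors block probe labeling of enzyme so polarization drops; 0% = enzyme with DMSO and 100% = wells lacking PAFAH2 protein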
PAFAH1B3 inh – PAFAH1B3 (human) inhibition. recombinant PAFAH1B3, FP-rhodamine probe, fluorescence polarization. AID 492972. inhibition, % at 3.39 µM. Q15102. 340,000 tested, 0.28% active;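 active = inhibition above the screen-wide average of all tested compounds plus 3 SD, cut at about 25% in these data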;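 also: 0% = enzyme with DMSO only and 100% = wells lacking PAFAH1B3 protein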
Target sequence (Q15102 whole entry, looked up): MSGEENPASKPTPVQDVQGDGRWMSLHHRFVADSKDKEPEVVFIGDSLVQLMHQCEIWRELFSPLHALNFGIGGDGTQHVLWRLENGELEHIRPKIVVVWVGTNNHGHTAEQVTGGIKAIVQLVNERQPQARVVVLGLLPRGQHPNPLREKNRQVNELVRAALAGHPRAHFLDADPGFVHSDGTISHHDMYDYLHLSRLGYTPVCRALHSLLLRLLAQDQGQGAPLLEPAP
PAFAH1B2 inh – blocks human PAF acetylhydrolase 1b catalytic subunit 2; P68402; recombinant PAFAH1B2, FP-rhodamine activity probe, fluorescence polarization; inhibition, % at 3.39 µM; 340,000 tested, 1.2% active;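 active = inhibition above the mean of all tested compounds plus 3 SD, cut at about 24% in these data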;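 also: 0% = enzyme with DMSO and 100% = wells lacking PAFAH1B2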
Apaf1 inhib – inhibitors of human Apaf-1 apoptosome. reconstituted apoptosome caspase-3 activity, DEVD-Rh110 fluorescence. inhibition, % at 20 µM. 330,000 tested, 0.71% active. AID 489030; active = inhibition of at least 40% at 20 µM;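 also: plate controls were DMSO wells for no effect and DEVD-CHO caspase inhibitor wells for full effect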
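Material: biochemical Apaf-1 apoptosome reconstitution. Medium: Hepes buffer, pH 7.5. Also added: cytochrome c activation, bis-DEVD rhodamine 110 substrate. Timing: 30 min compound preincubation, 50 min activation, room temperature. Measured by: rhodamine 110 fluorescence at Ex 480/Em 540 nm.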
pPAFAH inh – inhibitors of human plasma PAF acetylhydrolase (pPAFAH). Q13093. recombinant pPAFAH, FP-rhodamine probe fluorescence polarization. inhibition, % at 3.39 µM. 330,000 tested, 1.5% active. AID 463082;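 active = inhibition above the mean inhibition across the screen plus 3 SD, cut at about 25% in these data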;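 also: inhibitors block binding of the rhodamine activity-based probe so polarization drops; 0% = enzyme with DMSO and 100% = wells lacking pPAFAH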
Target sequence (Q13093 whole entry, looked up): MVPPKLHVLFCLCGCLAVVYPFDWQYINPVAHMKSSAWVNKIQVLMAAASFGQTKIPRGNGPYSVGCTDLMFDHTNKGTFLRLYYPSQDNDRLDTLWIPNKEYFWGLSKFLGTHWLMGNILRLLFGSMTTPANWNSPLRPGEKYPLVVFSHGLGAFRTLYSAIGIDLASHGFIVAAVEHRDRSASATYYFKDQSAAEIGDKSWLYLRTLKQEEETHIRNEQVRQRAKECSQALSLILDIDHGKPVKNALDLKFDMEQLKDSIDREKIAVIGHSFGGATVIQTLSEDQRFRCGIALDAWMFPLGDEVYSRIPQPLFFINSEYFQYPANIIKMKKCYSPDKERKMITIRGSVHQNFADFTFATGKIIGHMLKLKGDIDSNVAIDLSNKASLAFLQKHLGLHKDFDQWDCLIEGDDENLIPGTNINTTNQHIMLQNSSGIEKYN
Apaf-1 inh conf – Apaf-1 inhibition, single-dose confirmed; reconstituted apoptosome, caspase-3 DEVD-Rh110 fluorescence; inhibition, % at 20 µM; shares compounds with Apaf1 inhib; 1,800 tested, 25% active;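 active = mean inhibition of at least 40% at 20 µM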;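 also: plate controls were DMSO wells for no effect and DEVD-CHO caspase inhibitor control wells for full effect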
Rh110 quench – Rh110 signal interference in Apaf-1 inhibitor counter-screen. shares compounds with Apaf1 inhib. Rh110 fluorescence interference, quenched caspase reaction. activation (fluorescence interference), % at 20 µM. 1,800 tested, under 10 active;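 active = signal rise of 40% or more at 20 µM, treated as a fluorescence artifact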
Fluor interf inh – counter-screen for Apaf-1 inhibitors: fluorescence interference, dose response; shares compounds with Apaf1 inhib; fluorescence interference counterscreen, Apaf-1 assay format; IC50, µM; 460 tested, under 10 active; AID 588538; call rule not given here
Starred values were filed as active, the others as inactive; / = no result shown. Compounds with a hit are over-represented: about 3.1% of the library has one in this group of screens.

SMILES | PAFAH2 FP inh | PAFAH1B3 inh | PAFAH1B2 inh | Apaf1 inhib | pPAFAH inh | Apaf-1 inh conf | Rh110 quench | others
Nc1c(C(=O)NCc2ccccc2)c2nc3ccccc3nc2n1CCCN1CCOCC1 | 6.2 | -0.5 | -7.7 | 49.4* | 14.6 | 32.5 | 26.4
Nc1ccc2nc(-c3ccccc3)c(-c3ccccc3)nc2c1 | 9.1 | 8.7 | 13.9 | 64.6* | 26.9* | 28.5 | 6.9
COc1ccccc1OCCNC(=O)c1cccc(S(=O)(=O)NCc2ccccc2)c1 | 5.8 | 9.6 | 1.7 | 20.7 | -4.0 | / | /
CCC1C(=O)N=C(SCC(=O)Nc2cccc3ccccc23)NC1=O (stereo not drawn) | -6.9 | 6.5 | 2.1 | -19.3 | 6.3 | / | /
COc1ccc(C(=O)N/C(=C\c2cn(C)c3ccccc23)C(=O)N2CCOCC2)cc1 | -2.9 | 6.9 | 2.3 | 4.6 | -4.5 | / | /
Clc1ccc2c(NCc3ccccn3)ccnc2c1 | 3.2 | 1.4 | 4.8 | 4.6 | -0.3 | / | /
Cc1cc(NC(=O)C23CC4CC(CC(C4)C2)C3)n[nH]1 | 5.1 | 5.5 | 22.9 | -0.5 | -7.8 | / | /
CCOc1ccc(-n2ccc(=O)c(C(=O)Nc3ccc(S(=O)(=O)Nc4nccs4)cc3)n2)cc1 | 11.6 | 4.7 | 5.3 | 12.2 | 17.2 | / | /
O=c1oc(-c2ccco2)nc2ccccc12 | 23.5 | 4.7 | -1.0 | 8.3 | -0.7 | / | /
COc1ccc(C(=O)NC2CCCc3c2cnn3-c2cccc(C)c2C)o1 (stereo not drawn) | 9.0 | 0.0 | 1.7 | -6.8 | 5.2 | / | /
Cc1nnc(NC(=O)CSc2nnc(CC(=O)Nc3ccccc3C)n2C)s1 | -1.5 | 11.2 | 3.3 | 11.1 | -3.4 | / | /
COc1ccc(NS(=O)(=O)c2ccc(N3C(=O)CCC3=O)cc2)cc1 | 2.8 | 11.4 | 6.3 | -10.7 | 12.3 | / | /
Cc1cccc(-c2cc3c(nn2)-c2ccccc2C3=O)c1 | 14.7 | 1.0 | -2.3 | 91.1* | 4.3 | 12.6 | 10.5
Nc1c(C(=O)NCc2ccc(F)cc2)c2nc3ccccc3nc2n1CCCN1CCOCC1 | 14.7 | 6.7 | 1.6 | 59.2* | 11.5 | 24.3 | 9.4
CC1=NN(c2ccc(S(=O)(=O)O)cc2Cl)C(=O)C1 | -3.0 | 8.3 | 0.8 | 66.2* | -5.0 | 18.7 | -2.6
COc1cccc(C(c2c(C)[nH]n(-c3ccccc3)c2=O)c2c(C)[nH]n(-c3ccccc3)c2=O)c1OC | 10.8 | 4.6 | -0.1 | 96.8* | 0.1 | 30.5 | 6.3
O=c1[nH]c(C2CCN(S(=O)(=O)c3ccccc3C(F)(F)F)CC2)nc2c1nnn2Cc1ccccc1 | 6.1 | 4.0 | -1.7 | 29.9 | -0.5 | / | /
CCc1cccc(OCC(=O)Nc2cc(S(=O)(=O)N3CCOCC3)ccc2N2CCCC2)c1 | 5.6 | 0.1 | 2.4 | 3.9 | 5.4 | / | /
COc1cccc(C(c2c(C)[nH]n(-c3ccccc3)c2=O)c2c(C)[nH]n(-c3ccccc3)c2=O)c1O | 13.1 | 6.3 | 9.4 | 94.4* | 6.9 | 30.7 | 9.5
NC(=O)CSc1nc2scc(-c3ccc(Cl)cc3)c2c(=O)n1Cc1ccccc1 | -1.8 | 7.7 | 1.1 | 46.9* | -11.9 | 18.5 | 1.5
O=C(CCN1C(=O)c2ccccc2S1(=O)=O)NCc1ccccc1Cl | -0.4 | 7.8 | 3.7 | 9.0 | / | / | /
C#CCOCCOCCOCCNc1nc(N2CCN(C(=O)CCCCCCCCCCNC(=O)Cn3cc(CCCCCN)nn3)CC2)nc(N2CCN(C(=O)CCCCCCCCCCNC(=O)Cn3cc(CCCCCN)nn3)CC2)n1 | -1.4 | 4.5 | 0.8 | 65.0* | 5.3 | 50.6* | 7.0 | Fluor interf inh=>100
O=C(CCC1CCCCC1)NCCN1C2=NC[C@@H](Cc3ccccc3)N2C[C@H]1Cc1ccc(O)cc1 | 8.1 | -8.3 | 1.8 | 45.1* | -3.0 | 14.4 | 16.1
COc1ccc(NC(=O)CSc2nc3c(c(-c4cccs4)c2C#N)CN(C)CC3)cc1OC | 5.4 | 0.8 | 4.7 | 66.9* | 16.2 | 8.6 | 4.0
CC(=O)N(C1=C(N)C(=O)c2ccccc2C1=O)c1ccccc1 | 2.8 | 13.1 | 12.4 | 67.4* | 5.1 | 81.3* | 10.4 | Fluor interf inh=>100
SMILES | PAFAH2 FP inh | PAFAH1B3 inh | PAFAH1B2 inh | Apaf1 inhib | pPAFAH inh | Apaf-1 inh conf | Rh110 quench | others
COc1ccccc1CNC(=O)COC(=O)CCN=C1NS(=O)(=O)c2ccccc21 | -1.9 | 3.6 | 3.0 | -6.6 | 0.6 | / | /
CN1C(=O)c2cccc3c(S(=O)(=O)NCc4ccco4)ccc1c23 | 2.2 | 9.7 | 7.8 | 54.5* | -1.4 | 16.0 | 3.1
Cc1nn(CC(=O)NCC2CCCO2)c(C)c1[N+](=O)[O-] (stereo not drawn) | 5.0 | 10.7 | -2.9 | -0.3 | -2.4 | / | /
CCOc1ccc(-c2cc(C(=O)NCCCn3ccnc3)c3cc(Br)ccc3n2)cc1 | 3.7 | 2.5 | 3.6 | 42.5* | 21.1 | -0.6 | 9.1
Cc1nn(-c2ccccc2)c(C)c1CN(C)C(=O)c1ccc(S(=O)(=O)NCc2ccco2)cc1 | 3.1 | 4.8 | 4.5 | 48.9* | -0.6 | 13.7 | 2.3
Cc1ccc(S(=O)(=O)C(C#N)c2nc3ccccc3nc2N2CCCC2)cc1 (stereo not drawn) | 22.1 | 4.5 | 0.8 | 77.2* | 19.4 | 20.5 | 6.0
O=C(COc1ccccc1)Nc1cc(NC(=O)COc2ccccc2)cc(C(=O)O)c1 | -18.7 | 6.4 | 4.8 | -4.2 | -1.2 | / | /
CCOc1cccc(CNCCO)c1OCc1ccc(Cl)cc1Cl | -0.4 | 0.6 | 5.7 | 13.3 | -1.1 | / | /
COc1cc(CNCCSc2nnnn2C)cc(Br)c1OCc1ccccc1F | -0.5 | -3.1 | 1.1 | 2.9 | 8.4 | / | /
COc1ccc(OC)c(NC(=O)COC(=O)c2n[nH]c3ccccc23)c1 | 3.6 | -0.2 | 2.8 | -3.5 | 2.7 | / | /
CSc1ncccc1C(=O)OCC(=O)NC1CCS(=O)(=O)C1 (stereo not drawn) | 5.7 | -3.0 | -0.2 | -1.9 | -4.0 | / | /
Cc1ccccc1OCc1n(CC(=O)OC2CC(C)CCC2C(C)C)c2ccccc2[n+]1C (stereo not drawn) | 4.3 | 12.0 | 3.3 | 47.3* | -2.4 | 47.7* | 19.6 | Fluor interf inh=>100
CC1(C2CC2)NC(=O)N(CC(=O)Nc2ccccc2F)C1=O (stereo not drawn) | -4.4 | 4.0 | 6.8 | -7.2 | / | / | /
COc1ccc(CN(C)C(=O)c2cc(S(=O)(=O)NCc3ccccc3)ccc2C)c(OC)c1 | 0.3 | 13.8 | 8.3 | 61.4* | 0.6 | 40.0* | 11.1 | Fluor interf inh=>100
O=C1OC(c2cccs2)=N/C1=C/c1ccc(-c2cccc(C(=O)O)c2)o1 | 14.5 | 10.3 | 3.7 | / | / | / | /
C/C(=N\NC(=S)Nc1cc(S(=O)(=O)N2CCOCC2)ccc1Cl)c1ccccc1F | -0.2 | 6.4 | 1.9 | 23.1 | 18.8 | / | /
COC(=O)CCC(=O)OC1(C)C(=O)C=C2C=C(C3CC3)N(CCc3ccccn3)C=C2C1=O (stereo not drawn) | 9.6 | 8.1 | 1.0 | 53.2* | -2.3 | 37.7 | 4.4
CCN(CC)c1ccc(N=C2C(=O)Nc3ccccc32)cc1 | 5.2 | 4.0 | 0.2 | 47.0* | 28.6* | 15.0 | 0.8
CCN1CCN(Cc2ccc(NC(=O)c3cc(NC(=O)c4cncc(-c5cccs5)c4)cc(OC)c3)cc2C(F)(F)F)CC1 | / | / | / | 67.9* | -39.5 | 34.3 | -2.0
CCCCCC(=O)Nc1cc(S(=O)(=O)N2CCCCC2)ccc1N1CCCCC1 | 0.3 | 3.6 | 1.8 | / | / | / | /
